pIC50, pKi: −log10 of the molar value.
What was measured:
[1] = Drug level in Sprague-Dawley rat brain striatum at 0.03 mg/kg, iv after 120 min by LC-MS/MS analysis; type: ADME, organism-based; details: read-out: Drug uptake
Method in brief: (§1)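 Single i.v. dose of 0.03 mg/kg in 50% (w/v) PEG/water, pH 7.4; rats n=3 per group, killed at 5, 10, 30, 60 and 120 min. Cerebellum, cortex, striatum and hippocampus dissected, weighed and homogenized; drug quantified by LC-MS/MS and normalized to tissue weight. P<0.05 taken as significant versus cerebellum.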

[2] = Protein binding in human plasma assessed as unbound fraction at 0.5 uM after 6 hrs by equilibrium dialysis method; type: ADME, cell-free
[3] = Drug level in Sprague-Dawley rat brain cerebellum at 0.03 mg/kg, iv after 30 min by LC-MS/MS analysis; type: ADME, organism-based; details: read-out: Drug uptake; method in brief: as §1
Cytochrome P450 2D6 = Cytochrome P450 2D6 (Homo sapiens, UniProt P10635); assay: Inhibition of CYP2D6 in human liver microsomes using dextromethorphan as substrate measured after 15 mins by LC-MS/MS analysis; type: ADME
Sequence of Cytochrome P450 2D6 (P10635 whole entry, canonical isoform): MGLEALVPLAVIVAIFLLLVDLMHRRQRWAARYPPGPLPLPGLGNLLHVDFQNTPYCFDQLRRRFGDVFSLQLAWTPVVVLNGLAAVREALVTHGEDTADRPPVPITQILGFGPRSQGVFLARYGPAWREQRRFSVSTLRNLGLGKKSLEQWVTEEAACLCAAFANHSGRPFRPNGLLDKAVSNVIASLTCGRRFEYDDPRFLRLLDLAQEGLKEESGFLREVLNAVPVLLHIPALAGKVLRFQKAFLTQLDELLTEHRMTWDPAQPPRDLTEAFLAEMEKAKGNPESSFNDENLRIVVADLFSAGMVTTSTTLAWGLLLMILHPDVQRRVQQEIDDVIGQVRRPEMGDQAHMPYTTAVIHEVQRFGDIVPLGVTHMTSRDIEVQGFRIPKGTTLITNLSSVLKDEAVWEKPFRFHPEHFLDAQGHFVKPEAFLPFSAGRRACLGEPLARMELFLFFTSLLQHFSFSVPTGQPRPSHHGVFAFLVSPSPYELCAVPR
Method in brief: (§2)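 Human liver microsomes incubated with isoform-specific probe substrates and the test compound at concentrations up to 20 µM. IC50 derived from inhibition of metabolite formation; mean of two independent experiments, with known specific inhibitors as positive controls.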

[4] = AUC (infinity) in monkey at 0.1 mg/kg, iv by LC-MS/MS analysis; type: ADME, organism-based, Macaca mulatta; design: time infinity, route intravenous, dose 0.1 mg/kg; details: rhesus monkey, in vivo
[5] = Negative allosteric modulation of human GluN1a/GluN2A receptor expressed in CHO cells assessed as inhibition of glutamate and glycine-induced calcium flux preincubated for 5 mins followed by glutamate and glycine addition and measured after 5 mins by calcium 5 dye based FLIPR assay; type: cell-based
Method in brief: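 Tet-On CHO T-Rex cells expressing hGluN1a with GluN2A, 2B, 2C or 2D, plated at 20,000 cells/well and induced 24 h before the assay in the presence of ketamine. Cells loaded 1 h at room temperature with Calcium 5 dye, pH 7.4 HEPES buffer. Compound added 5 min, then glutamate (~EC80) plus 10 µM glycine for 5 min; FLIPR fluorescence normalized to control wells. Three independent runs in duplicate (two for some).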

[6] = AUC (0 to 24 hrs) in Sprague-Dawley rat at 500 mg/kg, po administered via gavage after 24 hrs using nanosuspension formulation by LC-MS/MS analysis; type: ADME, organism-based; design: route oral, dose 500 mg/kg, time <=24; details: in vivo
Method in brief: (§3)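 Single oral gavage dose to male Sprague Dawley rats, 3 per dose level. Vehicles were a standard suspension in 5% HPMC (125, 250, 500 or 1000 mg/kg) or a nanosuspension (API:polymer 4:1), with stock diluted in vehicle on the day of dosing (100, 250 or 500 mg/kg). Blood was sampled at time points from 0.5 to 24 h.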

[7] = Cmax in Sprague-Dawley rat at 250 mg/kg, po administered via gavage after 24 hrs using nanosuspension formulation by LC-MS/MS analysis; type: ADME, organism-based; design: route oral, time 24 hrs, dose 250 mg/kg; details: in vivo; method in brief: as §3
[8] = Half life in Sprague-Dawley rat at 0.5 mg/kg, iv or 2.5 mg/kg, po using 1:1 PEG-400/water formulation by LC-MS/MS analysis; type: ADME, organism-based; details: in vivo
Method in brief: (§4)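 Rats dosed 0.5 mg/kg i.v. and 2.5 mg/kg p.o., n=3 ± SD. Default vehicle is 20% HP-β-CD; one PK set used 1:1 PEG400/water and another 30% SBE-β-CD.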

[9] = Drug level in Sprague-Dawley rat brain hippocampus at 0.03 mg/kg, iv after 120 min by LC-MS/MS analysis; type: ADME, organism-based; details: read-out: Drug uptake; method in brief: as §1
Cytochrome P450 2C8 = target: T1, Cytochrome P450 2C8 (Homo sapiens, UniProt P10632); assay: Inhibition of CYP2C8 in human liver microsomes using amodiaquine as substrate measured after 15 mins by LC-MS/MS analysis; type: ADME; method in brief: as §2
T1 sequence (P10632 whole entry): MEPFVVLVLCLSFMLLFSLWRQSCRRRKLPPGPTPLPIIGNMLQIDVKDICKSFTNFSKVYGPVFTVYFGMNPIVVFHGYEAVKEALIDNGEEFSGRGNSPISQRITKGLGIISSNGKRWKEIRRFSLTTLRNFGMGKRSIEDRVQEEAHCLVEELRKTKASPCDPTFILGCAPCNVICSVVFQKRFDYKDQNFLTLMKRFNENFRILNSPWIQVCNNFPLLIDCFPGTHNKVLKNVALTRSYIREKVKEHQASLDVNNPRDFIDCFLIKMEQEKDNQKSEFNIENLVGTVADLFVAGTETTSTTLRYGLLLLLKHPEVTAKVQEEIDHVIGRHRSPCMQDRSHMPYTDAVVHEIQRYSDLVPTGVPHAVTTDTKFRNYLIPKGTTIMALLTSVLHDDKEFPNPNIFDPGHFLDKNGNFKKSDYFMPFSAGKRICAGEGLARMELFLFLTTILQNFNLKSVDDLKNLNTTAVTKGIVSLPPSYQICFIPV

[10] = Displacement of 3-[3H] 1-(azetidin-1-yl)-2-[6-(4-fluoro-3-methyl-phenyl)pyrrolo[3,2-b]pyridin-1-yl]ethanone from GluN1a/GluN2B receptor in […] measured after 2 hrs by liquid scintillation counting method; type: tissue-based, Cortex
[11] = Oral bioavailability in Sprague-Dawley rat at 2.5 mg/kg using 1:1 PEG-400/water formulation by LC-MS/MS analysis; type: ADME, organism-based; details: in vivo; method in brief: as §4
[12] = Tmax in Sprague-Dawley rat at 0.5 mg/kg, iv or 2.5 mg/kg, po using 1:1 PEG-400/water formulation by LC-MS/MS analysis; type: ADME, organism-based; details: in vivo
Method in brief: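 Rat PK at 0.5 mg/kg i.v. and 2.5 mg/kg p.o., vehicle 1:1 PEG400/water. n=3, values given as mean ± SD.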

[13] = Tmax in Sprague-Dawley rat at 500 mg/kg, po administered via gavage after 24 hrs using nanosuspension formulation by LC-MS/MS analysis; type: ADME, organism-based; details: in vivo
Method in brief: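 Single oral gavage of a nanosuspension (API:polymer 4:1), diluted with vehicle on the dosing day, at 100, 250 or 500 mg/kg to male Sprague Dawley rats, 3 per dose. Plasma was sampled from 0.5 to 24 h.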

[14] = AUC (0 to 24 hrs) in Sprague-Dawley rat at 250 mg/kg, po administered via gavage after 24 hrs using nanosuspension formulation by LC-MS/MS analysis; type: ADME, organism-based; design: route oral, dose 250 mg/kg, time <=24; details: in vivo; method in brief: as §3
[15] = Ratio of Cmax in Sprague-Dawley rat at 1000 mg/kg, po administered via gavage after 24 hrs using HPMC formulation by LC-MS/MS analysis to EC70 for ex vivo receptor occupancy at GluN2B in po dosed Sprague-Dawley rat assessed as 3-[3H] 1-(azetidin-1-yl)-2-[6-(4-fluoro-3-methyl-phenyl)pyrrolo[3,2-b]pyridin-1-yl]-ethanone labelling; type: ADME, organism-based
[16] = Toxicity in Sprague-Dawley rat assessed as change in behavior at 500 mg/kg/day, po administered as nanosuspension measured after 2 days; type: organism-based; details: in vivo, 48 h, time 2 day
Method in brief: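 Repeated daily oral dosing of a nanosuspension to rats for 14 days, with 500 mg/kg/day as the high dose. Clinical observations were recorded, and animals were moved to individual caging on Day 6.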

[17] = AUC (0 to 24 hrs) in Sprague-Dawley rat at 500 mg/kg, po administered via gavage after 24 hrs using HPMC formulation by LC-MS/MS analysis; type: ADME, organism-based; design: route oral, dose 500 mg/kg, time <=24; details: in vivo; method in brief: as §3

**Q.** For `Cn1c(=O)n(CC(=O)N2CCC2)c2cc(-c3ccc(C(F)(F)F)s3)cnc21`, which concentration at 2 h [1] is on record?
**A.** 9.8 ng/mL

**Q.** And the fraction unbound at 6 h, 0.5 µM [2]?
**A.** 0.046

**Q.** And the concentration at 0.5 h [3]?
**A.** 13.8 ng/mL

**Q.** What about the pIC50 (Cytochrome P450 2D6) of the same compound?
**A.** 4.82

**Q.** What about the AUC(0-inf) [4] of the same compound?
**A.** 190 ng·h/mL

**Q.** What about the pIC50 [5] of the same compound?
**A.** < 5.00

**Q.** What about the AUC(0-t) [6] of the same compound?
**A.** 156000 ng·h/mL

**Q.** What about the Cmax [7] of the same compound?
**A.** 12500 ng/mL

**Q.** And the half-life [8]?
**A.** 0.8 h

**Q.** What about the concentration at 2 h [9] of the same compound?
**A.** 10.1 ng/mL

**Q.** What about the pIC50 (Cytochrome P450 2C8) of the same compound?
**A.** < 4.30

**Q.** What about the pKi [10] of the same compound?
**A.** 7.82

**Q.** What about the bioavailability [11] of the same compound?
**A.** 132%

**Q.** And the Tmax [12]?
**A.** 1.3 h

**Q.** And the Tmax [13]?
**A.** 3.3 h

**Q.** What about the AUC(0-t) [14] of the same compound?
**A.** 86400 ng·h/mL

**Q.** What about the Ratio [15] of the same compound?
**A.** 10

**Q.** And the Activity [16]?
**A.** Toxic

**Q.** What about the AUC(0-t) [17] of the same compound?
**A.** 22500 ng·h/mL

Reference: ChEMBL document CHEMBL4725355, “Design, Synthesis, and Preclinical Evaluation of 3-Methyl-6-(5-thiophenyl)-1,3-dihydro-imidazo[4,5-b]pyridin-2-ones as Selective GluN2B Negative Allosteric Modulators for the Treatment of Mood Disorders” (J Med Chem, 2020)
